Source: PubChem BioAssay AID651929 (Vanderbilt Specialized Chemistry Center, 2012)
Activity calls are given as the source filed them. No rule for the calls is given here.

Target: Muscarinic acetylcholine receptor M2 (Rattus norvegicus) (UniProt P10980)
Assay: rat M2 positive allosteric modulation check – CHO cells, calcium flux, selectivity assay for M5 PAM discovery project (AID 651929)
Method in brief: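 System: CHO-K1 cells expressing M2 receptor coupled to Gqi5 chimera / Detection: intracellular calcium response / Reagent: acetylcholine at EC20 (submaximal) concentration / Incubation: 1.5 min compound pretreatment, 50 s acetylcholine stimulation, 25 °C / Measure: calcium signal normalized to baseline, then % maximal acetylcholine response / Medium: pH 7.4 buffer containing probenecid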

Sequence of Muscarinic acetylcholine receptor M2 (Rattus norvegicus) (P10980 whole entry, looked up): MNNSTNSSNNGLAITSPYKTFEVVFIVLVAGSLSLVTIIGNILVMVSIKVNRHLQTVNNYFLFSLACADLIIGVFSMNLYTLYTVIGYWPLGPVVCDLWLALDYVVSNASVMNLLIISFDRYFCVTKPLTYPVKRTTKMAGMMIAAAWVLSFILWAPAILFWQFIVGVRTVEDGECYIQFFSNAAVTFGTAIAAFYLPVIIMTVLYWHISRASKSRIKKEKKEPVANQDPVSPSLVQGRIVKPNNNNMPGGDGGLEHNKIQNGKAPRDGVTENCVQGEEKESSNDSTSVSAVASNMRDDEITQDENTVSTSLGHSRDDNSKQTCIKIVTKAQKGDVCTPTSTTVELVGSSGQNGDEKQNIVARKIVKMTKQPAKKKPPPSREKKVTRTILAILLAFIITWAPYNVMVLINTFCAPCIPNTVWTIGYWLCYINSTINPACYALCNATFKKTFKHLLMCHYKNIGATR

O=C1C(=O)N(CCOc2ccccc2)c2ccc(OC(F)(F)F)cc21
outcome: inactive
